Test results as given in ChEMBL document CHEMBL1134521, “Characterization of melanocortin NDP-MSH agonist peptide fragments at the mouse central and peripheral melanocortin receptors” (J Med Chem, 2001).
Where a SMILES comes first, the peptide text is derived from it. [ ]: non-standard residue; d: D form.

Key:
[1] = molecular target: T1, Melanocortin receptor 5 (Mus musculus, UniProt P41149); assay: Functional activity at the mouse melanocortin 5 receptor
Outline: (§1)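 HEK-293 cells stably expressing the mouse receptor (calcium phosphate transfection, G418 1 mg/mL), transfected with CRE/β-galactosidase reporter. Lysates read at OD405 with ONPG at 37 °C, normalized to protein and forskolin (10^-4 M) response. EC50 from curve fit, at least three independent experiments.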

[2] = molecular target: Melanocortin receptor 4 (Mus musculus, UniProt P56450); assay: Functional activity at the mouse melanocortin 4 receptor; outline: as §1
[3] = molecular target: T2, Melanocyte-stimulating hormone receptor (Mus musculus, UniProt Q01727); assay: Functional activity at the mouse melanocortin 1 receptor; outline: as §1
[4] = molecular target: T3, Melanocortin receptor 3 (Mus musculus, UniProt P33033); assay: Functional activity at the mouse melanocortin 3 receptor; outline: as §1
[5] = molecular target: T2, Melanocyte-stimulating hormone receptor; assay: Functional activity at the mouse melanocortin 1 receptor at 100 uM; Slight agonist
[6] = molecular target: T1, Melanocortin receptor 5; assay: Functional activity at the mouse melanocortin 5 receptor at 100 uM; Slight agonist
[7] = molecular target: T3, Melanocortin receptor 3; assay: Functional activity at the mouse melanocortin 3 receptor at 100 uM; Slight agonist

T2 sequence (Q01727 whole entry): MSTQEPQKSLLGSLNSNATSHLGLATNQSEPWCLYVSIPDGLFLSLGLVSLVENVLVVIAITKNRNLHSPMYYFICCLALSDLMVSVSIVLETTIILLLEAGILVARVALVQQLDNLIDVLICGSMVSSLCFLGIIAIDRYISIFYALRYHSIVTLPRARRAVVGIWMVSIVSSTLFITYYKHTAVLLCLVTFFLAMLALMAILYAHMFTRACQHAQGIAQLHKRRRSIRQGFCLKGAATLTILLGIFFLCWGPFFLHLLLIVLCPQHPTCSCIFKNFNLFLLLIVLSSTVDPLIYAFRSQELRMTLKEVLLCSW
Sequence of Melanocortin receptor 4 (P56450 whole entry): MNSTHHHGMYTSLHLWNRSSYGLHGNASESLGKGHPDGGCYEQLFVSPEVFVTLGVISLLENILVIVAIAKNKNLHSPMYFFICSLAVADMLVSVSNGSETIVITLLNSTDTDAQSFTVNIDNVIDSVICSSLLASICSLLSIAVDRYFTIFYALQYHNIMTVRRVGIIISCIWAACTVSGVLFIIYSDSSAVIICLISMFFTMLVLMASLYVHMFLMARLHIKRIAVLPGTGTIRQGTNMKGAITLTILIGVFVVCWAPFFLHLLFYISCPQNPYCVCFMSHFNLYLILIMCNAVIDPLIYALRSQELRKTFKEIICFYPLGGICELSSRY
T3 sequence (P33033 whole entry): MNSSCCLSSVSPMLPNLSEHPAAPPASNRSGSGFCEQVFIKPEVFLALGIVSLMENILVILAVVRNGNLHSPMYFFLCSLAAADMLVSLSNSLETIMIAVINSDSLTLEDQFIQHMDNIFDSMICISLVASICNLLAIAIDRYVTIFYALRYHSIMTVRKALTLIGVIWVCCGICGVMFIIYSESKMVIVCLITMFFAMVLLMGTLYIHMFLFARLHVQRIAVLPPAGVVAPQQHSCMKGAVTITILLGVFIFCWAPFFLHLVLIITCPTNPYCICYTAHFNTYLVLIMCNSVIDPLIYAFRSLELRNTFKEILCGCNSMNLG
T1 sequence (P41149 whole entry): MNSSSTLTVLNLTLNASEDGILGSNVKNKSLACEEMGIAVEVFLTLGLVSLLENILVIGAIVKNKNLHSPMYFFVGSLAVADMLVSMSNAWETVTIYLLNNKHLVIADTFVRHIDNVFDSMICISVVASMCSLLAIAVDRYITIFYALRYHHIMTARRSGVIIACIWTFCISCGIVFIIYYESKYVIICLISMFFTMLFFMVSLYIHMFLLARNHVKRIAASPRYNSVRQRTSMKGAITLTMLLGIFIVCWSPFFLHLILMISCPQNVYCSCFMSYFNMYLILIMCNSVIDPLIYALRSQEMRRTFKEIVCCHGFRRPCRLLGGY

| SMILES | EC50 [1] | EC50 [2] | EC50 [3] | EC50 [4] | EC50 [5] | EC50 [6] | EC50 [7] |
| --- | --- | --- | --- | --- | --- | --- | --- |
| CCCC[C@H](NC(C)=O)C(=O)N[C@@H](CCC(=O)O)C(=O)N[C@@H](Cc1c[nH]cn1)C(=O)N[C@H](Cc1ccccc1)C(=O)N[C@@H](CCCN=C(N)N)C(=O)N[C@@H](Cc1c[nH]c2ccccc12)C(N)=O | 0.39 nM | 0.45 nM | 0.034 nM | 0.26 nM |  |  |  |
| CC(=O)N[C@@H](Cc1c[nH]cn1)C(=O)N[C@@H](Cc1ccccc1)C(=O)N[C@@H](CCCN=C(N)N)C(=O)N[C@H](Cc1c[nH]c2ccccc12)C(N)=O | 317 nM | 6620 nM |  |  |  |  |  |
| CC(=O)N[C@@H](CCC(=O)O)C(=O)N[C@@H](Cc1c[nH]cn1)C(=O)N[C@H](Cc1ccccc1)C(=O)N[C@@H](CCCN=C(N)N)C(=O)N[C@@H](Cc1c[nH]c2ccccc12)C(N)=O | 0.42 nM | 4.31 nM | 8.94 nM | 15.2 nM |  |  |  |
| CCCC[C@H](NC(C)=O)C(=O)N[C@@H](CCC(=O)O)C(=O)N[C@@H](Cc1cnc[nH]1)C(=O)N[C@H](Cc1ccccc1)C(=O)N[C@@H](CCCNC(=N)N)C(=O)N[C@@H](Cc1c[nH]c2ccccc12)C(=O)NCC(=O)N[C@@H](CCCCN)C(=O)N1CCC[C@H]1C(=O)N[C@H](C(N)=O)C(C)C | 0.46 nM | 0.32 nM | 0.021 nM | 0.11 nM |  |  |  |
| CC(=O)N[C@@H](Cc1cnc[nH]1)C(=O)N[C@H](Cc1ccccc1)C(=O)N[C@@H](CCCNC(=N)N)C(=O)N[C@H](Cc1c[nH]c2ccccc12)C(N)=O | 61.3 nM | 154 nM |  |  |  |  |  |
| CC(=O)N[C@@H](Cc1c[nH]cn1)C(=O)N[C@@H](Cc1ccccc1)C(=O)N[C@@H](CCCN=C(N)N)C(=O)N[C@@H](Cc1c[nH]c2ccccc12)C(N)=O | 103 nM | 2110 nM |  |  |  |  |  |
| CC(=O)N[C@@H](Cc1ccccc1)C(=O)N[C@@H](CCCNC(=N)N)C(=O)N[C@@H](Cc1c[nH]c2ccccc12)C(N)=O (Ac-Phe-Arg-Trp-NH2) |  | > 100000 nM | 5870 nM | > 100000 nM |  |  |  |

Other lines, results leading:

| EC50 [1] | EC50 [2] | EC50 [3] | EC50 [4] | EC50 [5] | EC50 [6] | EC50 [7] | SMILES |
| --- | --- | --- | --- | --- | --- | --- | --- |
| 3.46 nM | 10.2 nM |  |  |  |  |  | CC(=O)N[C@@H](Cc1cnc[nH]1)C(=O)N[C@H](Cc1ccccc1)C(=O)N[C@@H](CCCN=C(N)N)C(=O)N[C@@H](Cc1c[nH]c2ccccc12)C(N)=O |
| 0.59 nM | 0.94 nM | 0.045 nM | 0.39 nM |  |  |  | CCCC[C@H](NC(C)=O)C(=O)N[C@@H](CCC(=O)O)C(=O)N[C@@H](Cc1c[nH]cn1)C(=O)N[C@H](Cc1ccccc1)C(=O)N[C@@H](CCCN=C(N)N)C(=O)N[C@@H](Cc1c[nH]c2ccccc12)C(=O)NCC(N)=O |
| 0.46 nM | 0.44 nM | 0.018 nM | 0.16 nM |  |  |  | CCCC[C@H](NC(=O)[C@H](CO)NC(=O)[C@H](Cc1ccc(O)cc1)NC(=O)[C@H](CO)NC(C)=O)C(=O)N[C@@H](CCC(=O)O)C(=O)N[C@@H](Cc1c[nH]cn1)C(=O)N[C@H](Cc1ccccc1)C(=O)N[C@@H](CCCN=C(N)N)C(=O)N[C@@H](Cc1c[nH]c2ccccc12)C(=O)NCC(=O)N[C@@H](CCCCN)C(N)=O |
| 0.17 nM | 0.45 nM | 0.49 nM | 6.82 nM |  |  |  | CC(=O)N[C@@H](Cc1c[nH]cn1)C(=O)N[C@H](Cc1ccccc1)C(=O)N[C@@H](CCCN=C(N)N)C(=O)N[C@@H](Cc1c[nH]c2ccccc12)C(=O)NCC(=O)N[C@@H](CCCCN)C(=O)N1CCC[C@H]1C(=O)N[C@H](C(N)=O)C(C)C |
| 0.53 nM | 0.78 nM | 0.036 nM | 0.29 nM |  |  |  | CCCC[C@H](NC(=O)[C@H](CO)NC(=O)[C@H](Cc1ccc(O)cc1)NC(=O)[C@H](CO)NC(C)=O)C(=O)N[C@@H](CCC(=O)O)C(=O)N[C@@H](Cc1cnc[nH]1)C(=O)N[C@H](Cc1ccccc1)C(=O)N[C@@H](CCCNC(=N)N)C(=O)N[C@@H](Cc1c[nH]c2ccccc12)C(N)=O |
| 6880 nM | 11200 nM |  | > 100000 nM | Partial agonist |  |  | CC(=O)N[C@H](Cc1ccccc1)C(=O)N[C@@H](CCCN=C(N)N)C(=O)N[C@H](Cc1c[nH]c2ccccc12)C(N)=O |
|  |  |  |  |  | Partial agonist |  | CC(=O)N[C@@H](Cc1ccccc1)C(=O)N[C@@H](CCCN=C(N)N)C(=O)N[C@@H](Cc1c[nH]c2ccccc12)C(N)=O (Ac-Phe-Arg-Trp-NH2) |
| 1660 nM | 2320 nM | 4540 nM |  |  |  | Partial agonist | CC(=O)N[C@H](Cc1ccccc1)C(=O)N[C@@H](CCCN=C(N)N)C(=O)N[C@@H](Cc1c[nH]c2ccccc12)C(N)=O (Ac-[dF]-Arg-Trp-NH2) |
